The source made the active and inactive calls. The calls are words filed in the database; no cut-off is given here.
Experiments:
Mus musculus [1] = assay: Neurotoxicity in NMRI mouse assessed as minimal motor impairment at 20 to 100 mg/kg, ip after 4 hrs by rotarod test; type: toxicity, organism-based; design: dose 20-100 mg/kg, route intraperitoneal; conditions: in vivo
In short: (§1)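 Rotarod motor-impairment test in mice given 20, 40 and 100 mg/kg doses, read 0.5 and 4 h after administration. The value recorded is the minimal dose producing toxicity in more than 50% of mice.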

Mus musculus [2] = assay: Anticonvulsant activity in ip dosed NMRI mouse assessed as dose required to cause protection against subcutaneous pentylene tetrazole-induced seizure after 4 hrs; type: functional; conditions: read-out: MED
In short: (§2)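 Mice received 20, 40 and 100 mg/kg test doses. Seizures were induced by electrical shock (MES) or PTZ injection (scPTZ) at 0.5 and 4 h after dosing. The value recorded is the minimal dose protecting more than 50% of mice against seizure.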

Mus musculus [3] = assay: Anticonvulsant activity in ip dosed NMRI mouse assessed as dose required to cause protection against maximal electroshock-induced seizures after 4 hrs; type: functional; conditions: read-out: MED; in short: as §2
Mus musculus [4] = assay: Anticonvulsant activity in NMRI mouse assessed as protection against maximal electroshock-induced seizures at 20 to 100 mg/kg, ip after 0.5 hrs; type: functional, organism-based; in short: as §2
Mus musculus [5] = assay: Neurotoxicity in NMRI mouse assessed as minimal motor impairment at 20 to 100 mg/kg, ip after 0.5 hrs by rotarod test; type: toxicity, organism-based; design: dose 20-100 mg/kg, route intraperitoneal; conditions: in vivo; in short: as §1
Mus musculus [6] = assay: Anticonvulsant activity in ip dosed NMRI mouse assessed as dose required to cause protection against subcutaneous pentylene tetrazole-induced seizure after 0.5 hrs; type: functional; conditions: read-out: MED; in short: as §2
[7] = Neurotoxicity in ip dosed NMRI mouse assessed as dose required to cause minimal motor impairment after 4 hrs by rotarod test; type: toxicity, organism-based; conditions: in vivo, read-out: MTC50; in short: as §1
Mus musculus [8] = assay: Anticonvulsant activity in NMRI mouse assessed as protection against subcutaneous pentylene tetrazole-induced seizure at 20 to 100 mg/kg, ip after 0.5 hrs; type: functional, organism-based; in short: as §2
Mus musculus [9] = assay: Anticonvulsant activity in NMRI mouse assessed as protection against maximal electroshock-induced seizures at 20 to 100 mg/kg, ip after 4 hrs; type: functional, organism-based; in short: as §2
Mus musculus [10] = assay: Anticonvulsant activity in NMRI mouse assessed as protection against subcutaneous pentylene tetrazole-induced seizure at 20 to 100 mg/kg, ip after 4 hrs; type: functional, organism-based; in short: as §2
Mus musculus [11] = assay: Anticonvulsant activity in ip dosed NMRI mouse assessed as dose required to cause protection against maximal electroshock-induced seizures after 0.5 hrs; type: functional; conditions: read-out: MED; in short: as §2

Row | SMILES | Activity (Mus musculus [1]) | minimal effective dose (Mus musculus [2]) [mg/kg] | minimal effective dose (Mus musculus [3]) [mg/kg] | Activity (Mus musculus [4]) | Activity (Mus musculus [5]) | minimal effective dose (Mus musculus [6]) [mg/kg] | TD50 at 4 h [7] [mg/kg] | Activity (Mus musculus [8]) | Activity (Mus musculus [9]) | Activity (Mus musculus [10]) | minimal effective dose (Mus musculus [11]) [mg/kg]
1 | COc1ccc(Cn2cc(CO/N=C/c3c(-c4ccccc4)nc4c(C)cccn34)nn2)cc1 | Non-toxic | 100 | 40 | inactive | Non-toxic | 40 | – | – | – | – | –
2 | Cc1ccc(-c2nc3c(C)cccn3c2/C=N/OCc2cn(Cc3ccc(C#N)cc3)nn2)cc1 | – | 100 | – | inactive | Non-toxic | – | 100 | inactive | inactive | – | –
3 | COc1ccc(Cn2cc(CO/N=C/c3c(-c4ccc(C)cc4)nc4c(C)cccn34)nn2)cc1 | Non-toxic | 100 | 100 | inactive | Non-toxic | 40 | – | – | – | – | –
4 | O/N=C/c1c(-c2ccccc2)nc2ccc(Br)cn12 | Non-toxic | – | – | inactive | Non-toxic | – | – | inactive | inactive | inactive | –
5 | Cc1cccn2c(/C=N/O)c(-c3ccccc3)nc12 | Non-toxic | – | – | inactive | Non-toxic | – | – | inactive | inactive | inactive | –
6 | C#CCO/N=C/c1c(-c2ccc(F)cc2)nc2ccc(Br)cn12 | Non-toxic | – | – | inactive | Non-toxic | 40 | – | – | inactive | inactive | –
7 | COc1ccc(Cn2cc(CO/N=C/c3c(-c4ccc(C)cc4)nc4ccc(Br)cn34)nn2)cc1 | Non-toxic | 40 | – | inactive | Non-toxic | – | – | inactive | inactive | – | –
8 | C#CCO/N=C/c1c(-c2ccccc2)nc2c(C)cccn12 | Non-toxic | 100 | – | inactive | Non-toxic | – | – | inactive | inactive | – | –
9 | N#Cc1ccc(Cn2cc(CO/N=C/c3c(-c4ccccc4)nc4ccc(Br)cn34)nn2)cc1 | Non-toxic | 20 | 100 | inactive | Non-toxic | 20 | – | – | – | – | –
10 | O/N=C/c1c(-c2ccc(F)cc2)nc2ccc(Br)cn12 | Non-toxic | 40 | – | inactive | Non-toxic | 40 | – | – | inactive | – | –
11 | C#CCO/N=C/c1c(-c2ccc(C)cc2)nc2ccc(Br)cn12 | Non-toxic | 40 | 20 | inactive | Non-toxic | 20 | – | – | – | – | –
12 | O=[N+]([O-])c1ccc(Cn2cc(CO/N=C/c3c(-c4ccccc4)nc4ccc(Br)cn34)nn2)cc1 | Non-toxic | 40 | 40 | inactive | Non-toxic | 20 | – | – | – | – | –
13 | Cc1ccc(Cn2cc(CO/N=C/c3c(-c4ccccc4)nc4ccc(Br)cn34)nn2)cc1 | Non-toxic | – | – | inactive | Non-toxic | – | – | inactive | inactive | inactive | –
14 | Cc1ccc(-c2nc3c(C)cccn3c2/C=N/O)cc1 | Non-toxic | 40 | 40 | inactive | Non-toxic | 20 | – | – | – | – | –
15 | COc1ccc(Cn2cc(CO/N=C/c3c(-c4ccccc4)nc4ccc(Br)cn34)nn2)cc1 | Non-toxic | 40 | – | inactive | Non-toxic | – | – | inactive | inactive | – | –
16 | Cc1ccc(Cn2cc(CO/N=C/c3c(-c4ccccc4)nc4c(C)cccn34)nn2)cc1 | Non-toxic | – | – | inactive | Non-toxic | – | – | inactive | inactive | inactive | –
17 | Cc1ccc(Cn2cc(CO/N=C/c3c(-c4ccc(C)cc4)nc4c(C)cccn34)nn2)cc1 | Non-toxic | – | – | inactive | Non-toxic | – | – | inactive | inactive | inactive | –

Row | SMILES | Activity (Mus musculus [1]) | minimal effective dose (Mus musculus [2]) [mg/kg] | minimal effective dose (Mus musculus [3]) [mg/kg] | Activity (Mus musculus [4]) | Activity (Mus musculus [5]) | minimal effective dose (Mus musculus [6]) [mg/kg] | TD50 at 4 h [7] [mg/kg] | Activity (Mus musculus [8]) | Activity (Mus musculus [9]) | Activity (Mus musculus [10]) | minimal effective dose (Mus musculus [11]) [mg/kg]
18 | N#Cc1ccc(Cn2cc(CO/N=C/c3c(-c4ccc(F)cc4)nc4ccc(Br)cn34)nn2)cc1 | – | 100 | 100 | inactive | Non-toxic | – | 100 | inactive | – | – | –
19 | COc1ccc(Cn2cc(CO/N=C/c3c(-c4ccc(F)cc4)nc4ccc(Br)cn34)nn2)cc1 | Non-toxic | – | – | inactive | Non-toxic | – | – | inactive | inactive | inactive | –
20 | Cc1ccc(-c2nc3ccc(Br)cn3c2/C=N/O)cc1 | Non-toxic | 20 | 100 | inactive | Non-toxic | 20 | – | – | – | – | –
21 | CN1C(=O)CN=C(c2ccccc2)c2cc(Cl)ccc21 [DIAZEPAM] | Non-toxic | 20 | – | – | Non-toxic | 20 | – | – | – | – | –
22 | C#CCO/N=C/c1c(-c2ccc(F)cc2)nc2c(C)cccn12 | Non-toxic | 100 | – | inactive | Non-toxic | – | – | inactive | inactive | – | –
23 | Cc1ccc(-c2nc3ccc(Br)cn3c2/C=N/OCc2cn(Cc3ccc(C#N)cc3)nn2)cc1 | Non-toxic | 40 | – | inactive | Non-toxic | 40 | – | – | inactive | – | –
24 | Cc1ccc(Cn2cc(CO/N=C/c3c(-c4ccc(F)cc4)nc4ccc(Br)cn34)nn2)cc1 | Non-toxic | 100 | – | inactive | Non-toxic | – | – | inactive | inactive | – | –
25 | O=C1NC(=O)C(c2ccccc2)(c2ccccc2)N1 [PHENYTOIN] | – | – | 20 | – | – | – | – | – | – | – | 20
26 | Cc1cccn2c(/C=N/OCc3cn(Cc4ccc([N+](=O)[O-])cc4)nn3)c(-c3ccccc3)nc12 | Non-toxic | – | – | inactive | Non-toxic | – | – | inactive | inactive | inactive | –
27 | COc1ccc(Cn2cc(CO/N=C/c3c(-c4ccc(F)cc4)nc4c(C)cccn34)nn2)cc1 | Non-toxic | 40 | – | inactive | Non-toxic | 40 | – | – | inactive | – | –
28 | Cc1cccn2c(/C=N/O)c(-c3ccc(F)cc3)nc12 | Non-toxic | 40 | – | inactive | Non-toxic | – | – | inactive | inactive | – | –
29 | Cc1cccn2c(/C=N/OCc3cn(Cc4ccc(C#N)cc4)nn3)c(-c3ccccc3)nc12 | Non-toxic | 40 | – | inactive | Non-toxic | – | – | inactive | inactive | – | –
30 | O=[N+]([O-])c1ccc(Cn2cc(CO/N=C/c3c(-c4ccc(F)cc4)nc4ccc(Br)cn34)nn2)cc1 | – | 100 | 100 | inactive | Non-toxic | 40 | 100 | – | – | – | –
31 | Cc1ccc(Cn2cc(CO/N=C/c3c(-c4ccc(C)cc4)nc4ccc(Br)cn34)nn2)cc1 | Non-toxic | 100 | – | inactive | Non-toxic | 40 | – | – | inactive | – | –
32 | Cc1ccc(Cn2cc(CO/N=C/c3c(-c4ccc(F)cc4)nc4c(C)cccn34)nn2)cc1 | Non-toxic | 40 | – | inactive | Non-toxic | – | – | inactive | inactive | – | –
33 | C#CCO/N=C/c1c(-c2ccccc2)nc2ccc(Br)cn12 | Non-toxic | – | – | inactive | Non-toxic | – | – | inactive | inactive | inactive | –

Source: ChEMBL document CHEMBL2385051, “Facile synthesis of new imidazo[1,2-a]pyridines carrying 1,2,3-triazoles via click chemistry and their antiepileptic studies” (Bioorg Med Chem Lett, 2013)
